This is an account of results in PubChem BioAssay.

Calls of active or inactive are those of the source.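 How the source made its calls, unless noted: active means viability at or below 30% in both replicate assays; inconclusive means viability at or below 30% in just one of the two assays; inactive means the rest.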

The nature of assay [1]: Her2 expression decrease, cell viability multiplex – SKBR3 breast tumor cells, AlphaScreen, ATP viability, primary screen (AID 461;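 active means Her2 level under about 52% in both replicate screens, with viability over 70% of control, limit read from the data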;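 on Her2 level: lower value means less Her2 protein in the cells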;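 on viability: percent of carrier control wells set as 100% viability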). The conditions noted are these: SKBR3 Her2 protein level, 18-24 h, measured here: SKBR3 viability, ATP luminescence, at 10 µM. (Bead proximity is the source of the signal in Alpha formats.)
Assay [2] concerns the target Receptor tyrosine-protein kinase erbB-2 (Homo sapiens) (UniProt P04626). The description is as above. The conditions noted are these: 18-24 h, at 10 µM, stronger effect = lower value.
Assay [3] in a line: reduced viability of SK-BR-3 breast cancer cells – cell-based, 24 h, human, pilot screen (AID 572;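 active means viability at or below 10% of carrier control in both of two separate runs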;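 further: compound exposure lasted between 18 and 24 h rather than exactly 24 h; 100% = carrier-treated control wells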). The conditions noted are these: SK-BR-3 viability, CellTiter-Glo luminescence, at 10 µM, stronger effect = lower value. A general note: Cellular ATP, detected with luciferase, serves as a proxy for viable cell number.
The nature of assay [4]: HUVEC growth inhibition – cell-based, human, primary screen (AID 575).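 Further: 100% = median of untreated cell wells with 0.1% DMSO on each plate.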 The conditions noted are these: HUVEC proliferation, CellTiter-Glo luminescence, 72 h; at 10 µM; stronger effect = lower value. An outline of the steps:
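Assay system: primary human umbilical vein endothelial cells / Buffer or medium: endothelial basal medium with 2% FBS plus growth supplements / Compound dosing: one dose, 10 µM final, 0.1% DMSO / Timing: 72 h treatment at 37 °C / Signal: CTG luminescence / Benchmarks: 32 DMSO-only cell-control wells (high), 32 MePR drug-control wells (low) per plate / Plate: collagen-coated 384-well format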

Assay [5] is described as follows: H69AR cell proliferation blockers – human, duplicate replicates, primary screen (AID 580;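 active means viability at or under a set limit in both replicates, limit being median viability minus 3 SD, cut at about 48% in these data, passing the limit was not always enough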;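 further: 100% = mean luminescence of untreated wells and 0% = no signal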). The conditions noted are these: H69AR lung tumor cells viability, ATP luminescence, 72 h; at 10 µM; stronger effect = lower value.
Assay [6] in a line: MRP1 drug-resistance reversers in H69AR cells – cell-based, doxorubicin co-treatment, pilot screen (AID 601;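 active means viability loss from added drug above about 55%, and viability with drug at most 40%, in both replicates, limit read from the data, passing the limit was not always enough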). The conditions noted are these: CellTiter-Glo, 72 h, at 10 µM; for differential viability (reversal): stronger effect = higher value.
Assay [7] in a line: yeast transport mutant growth inhibition pilot in 384-well plates, post-Golgi transport modulator project (AID 636; in the data active means inhibition above about 31%). The conditions noted are these: absorbance 615 nm, about 18 h, stronger effect = higher value.
A short description of assay [8]: growth suppression of yeast trafficking mutant, preliminary HTS, modulators of trafficking downstream of Golgi apparatus project, 1536-format plate, OD 615 nm (AID 637; in the data active means inhibition above about 30%). The conditions noted are these: yeast transport mutant growth, absorbance 615 nm, 18 h; stronger effect = higher value.
The mark [9] stands for this setting: H69AR cells + 2 uM doxorubicin, measured here: viability with 2 uM doxorubicin, stronger effect = lower value.
Where [10] appears, read: H69AR cells, compound alone cytotoxicity.

Chain of Receptor tyrosine-protein kinase erbB-2 (Homo sapiens) (P04626 whole entry, looked up): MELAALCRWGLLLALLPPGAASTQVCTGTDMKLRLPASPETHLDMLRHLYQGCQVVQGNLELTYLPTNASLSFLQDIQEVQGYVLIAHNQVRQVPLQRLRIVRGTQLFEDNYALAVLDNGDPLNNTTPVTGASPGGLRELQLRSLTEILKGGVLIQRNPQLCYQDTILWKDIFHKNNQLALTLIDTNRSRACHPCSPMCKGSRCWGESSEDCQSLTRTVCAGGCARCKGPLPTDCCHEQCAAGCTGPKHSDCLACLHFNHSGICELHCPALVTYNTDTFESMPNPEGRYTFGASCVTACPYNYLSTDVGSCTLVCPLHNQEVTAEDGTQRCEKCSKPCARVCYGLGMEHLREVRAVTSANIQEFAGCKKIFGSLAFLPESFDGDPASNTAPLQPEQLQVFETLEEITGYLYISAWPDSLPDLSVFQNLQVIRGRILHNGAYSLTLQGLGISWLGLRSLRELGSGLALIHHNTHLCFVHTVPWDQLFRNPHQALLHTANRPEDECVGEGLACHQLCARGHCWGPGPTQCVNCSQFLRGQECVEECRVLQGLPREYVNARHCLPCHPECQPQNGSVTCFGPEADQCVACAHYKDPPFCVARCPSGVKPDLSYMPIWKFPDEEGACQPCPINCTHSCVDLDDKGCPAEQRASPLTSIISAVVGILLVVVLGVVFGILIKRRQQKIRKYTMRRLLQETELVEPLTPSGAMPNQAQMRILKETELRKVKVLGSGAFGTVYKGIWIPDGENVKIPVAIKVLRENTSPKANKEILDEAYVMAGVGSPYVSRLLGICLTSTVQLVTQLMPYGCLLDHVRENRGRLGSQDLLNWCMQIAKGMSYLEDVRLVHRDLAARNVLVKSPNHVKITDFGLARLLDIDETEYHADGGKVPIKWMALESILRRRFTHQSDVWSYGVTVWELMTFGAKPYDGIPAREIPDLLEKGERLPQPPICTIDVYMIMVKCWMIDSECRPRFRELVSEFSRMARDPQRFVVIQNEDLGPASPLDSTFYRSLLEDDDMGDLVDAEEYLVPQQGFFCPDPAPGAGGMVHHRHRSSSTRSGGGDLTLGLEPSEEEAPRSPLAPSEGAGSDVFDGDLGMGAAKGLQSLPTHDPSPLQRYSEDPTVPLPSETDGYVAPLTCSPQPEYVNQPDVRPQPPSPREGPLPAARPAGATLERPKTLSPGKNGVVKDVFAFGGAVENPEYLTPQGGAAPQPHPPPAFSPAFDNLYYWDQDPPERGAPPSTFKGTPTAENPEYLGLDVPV

The term viability denotes a read-out of living cells in per cent, often relative to untreated cells. A word on the inhibition: it is the relative decrease from the control value, in per cent. Take `CCOc1ccc(S(=O)(=O)NCC2CCCO2)c2cccnc12` (stereo not given): the viability in assay [1] is 99%; in assay [3], 99% (inactive); in assay [4], 93.8% (inactive); in assay [5], 93.6% (inactive); in assay [6] (setting [9]), 87.1%; in assay [6] (setting [10]), 93.6%. Also, in assay [2], the Her2 level is 99.5% (inactive). Further, in assay [6] (H69AR cells + 2 uM doxorubicin), the differential viability (reversal) is 6.55% (inactive). Besides, the inhibition in assay [7] was 0.13% (inactive); in assay [8], 5.08% (inactive).
Regarding `CCn1nnnc1NCc1cccn1C`, the viability in assay [1] was 88%; in assay [3], 88% (inactive); in assay [4], 105% (inactive); in assay [5], 95.9% (inactive); in assay [6] (setting [9]), 92.4%; in assay [6] (setting [10]), 95.9%. Moreover, the Her2 level in assay [2] was 83% (inactive). In assay [6] (H69AR cells + 2 uM doxorubicin), the differential viability (reversal) was 3.54% (inactive). In addition, the inhibition in assay [7] was -4.27% (inactive); in assay [8] it was 2.3% (inactive).
As to `c1ccc(-n2c(Sc3cnccn3)nnc2-c2cccs2)cc1`, the viability in assay [1] is 114%; in assay [3], 114% (inactive); in assay [4], 89.1% (inactive); in assay [5], 95.8% (inactive); in assay [6] (setting [9]), 88.5%; in assay [6] (setting [10]), 95.8%. Further, the Her2 level in assay [2] is 109% (inactive). In addition, the differential viability (reversal) in assay [6] (H69AR cells + 2 uM doxorubicin) is 7.33% (inactive). The inhibition was -5.41% (inactive) in assay [7] and -3.49% (inactive) in assay [8].
Turning to `CCn1c(COc2cccc3ccccc23)nnc1SCC(N)=O`, the viability in assay [1] was 96%; in assay [3], 96% (inactive); in assay [4] it was 91% (inactive); in assay [5], 91.1% (inactive); in assay [6] (setting [9]) it was 78.2%; in assay [6] (setting [10]), 91.1%. For the same compound, the Her2 level in assay [2] was 75% (inactive). Besides, in assay [6] (H69AR cells + 2 uM doxorubicin), the differential viability (reversal) is 13% (inactive). In addition, the inhibition was -4.21% (inactive) in assay [7] and 0.18% (inactive) in assay [8].
Turning to `CCOC(=O)C1CCN(C(=O)c2ccc(OC)cc2OC)CC1`, the viability in assay [1] was 102%; in assay [3], 102% (inactive); in assay [4], 110% (inactive); in assay [5] it was 106% (inactive); in assay [6] (setting [9]), 100%; in assay [6] (setting [10]), 106%. The Her2 level in assay [2] is 112% (inactive). The differential viability (reversal) in assay [6] (H69AR cells + 2 uM doxorubicin) is 5.9% (inactive). Moreover, the inhibition in assay [7] was -6.13% (inactive); in assay [8], 6.13% (inactive).
Turning to `CCOC(=O)N1CCN(C(=O)c2n[nH]c(=O)c3ccccc23)CC1`, the viability in assay [1] is 85%; in assay [3], 85% (inactive); in assay [4], 95.1% (inactive); in assay [5] it was 91.6% (inactive); in assay [6] (setting [9]), 89.8%; in assay [6] (setting [10]) it was 91.6%. The Her2 level in assay [2] was 101% (inactive). For the same compound, the differential viability (reversal) in assay [6] (H69AR cells + 2 uM doxorubicin) was 1.86% (inactive). Moreover, the inhibition in assay [7] was -1.6% (inactive); in assay [8] it was 19% (inactive).
Consider `COc1ccc(NC(=O)Nc2ccc(C)cc2OC(F)F)cc1OC`, for which the viability in assay [1] is 95%; in assay [3], 95% (inactive); in assay [4] it was 88% (inactive); in assay [5], 93% (inactive); in assay [6] (setting [9]) it was 86.1%; in assay [6] (setting [10]), 93%. The Her2 level in assay [2] is 79.5% (inactive). Moreover, the differential viability (reversal) in assay [6] (H69AR cells + 2 uM doxorubicin) was 6.81% (inactive). Moreover, the inhibition in assay [7] was -3.95% (inactive); in assay [8] it was -6.67% (inactive).
On to `CC(=O)Nc1ccc(S(=O)(=O)N2CCC(c3nc4ccccc4[nH]3)CC2)cc1`, for which the viability in assay [1] is 93%; in assay [3], 93% (inactive); in assay [4], 78.9% (inactive); in assay [5], 93.6% (inactive); in assay [6] (setting [9]), 83.9%; in assay [6] (setting [10]), 93.6%. Also, the Her2 level in assay [2] is 81.5% (inactive). For the same compound, the differential viability (reversal) in assay [6] (H69AR cells + 2 uM doxorubicin) is 9.73% (inactive). Further, the inhibition in assay [7] is -3.78% (inactive); in assay [8], 0% (inactive).
Take `CC1CCN(C(=O)C2CCN(S(=O)(=O)c3cnc[nH]3)CC2)CC1`: the viability in assay [1] was 98%; in assay [3], 98% (inactive); in assay [4], 96.5% (inactive); in assay [5], 103% (inactive); in assay [6] (setting [9]), 95.3%; in assay [6] (setting [10]) it was 103%. For the same compound, the Her2 level in assay [2] is 93% (inactive). Besides, the differential viability (reversal) in assay [6] (H69AR cells + 2 uM doxorubicin) is 7.72% (inactive). For the same compound, the inhibition in assay [7] was -4.61% (inactive); in assay [8], 3.87% (inactive).
`Cc1cc(NC(=O)c2cc3ccccc3o2)cc(C)c1OCC(=O)N1CCOCC1`: the viability is 92.5% in assay [1]; 92.5% (inactive) in assay [3]; 90.6% (inactive) in assay [4]; 90.3% (inactive) in assay [5]; 89.5% in assay [6] (setting [9]); 90.3% in assay [6] (setting [10]). Besides, the Her2 level in assay [2] is 102% (inactive). Further, in assay [6] (H69AR cells + 2 uM doxorubicin), the differential viability (reversal) was 0.745% (inactive). In addition, the inhibition is -6.89% (inactive) in assay [7] and -1.8% (inactive) in assay [8].
Regarding `CC(C)c1nnc(NC(=O)c2cnccn2)s1`, the viability in assay [1] was 87.5%; in assay [3], 87.5% (inactive); in assay [4], 104% (inactive); in assay [5], 92.2% (inactive); in assay [6] (setting [9]), 92.3%; in assay [6] (setting [10]), 92.2%. In assay [2], the Her2 level is 88.5% (inactive). Also, in assay [6] (H69AR cells + 2 uM doxorubicin), the differential viability (reversal) is -0.1% (inactive). Moreover, the inhibition in assay [7] was -3.65% (inactive); in assay [8], -2.46% (inactive).
Consider `CCc1ccc(N2CC(C(=O)OCC(=O)Nc3cc(C)on3)CC2=O)cc1` (stereo not given), for which the viability in assay [1] is 94%; in assay [3], 94% (inactive); in assay [4], 107% (inactive); in assay [5], 110% (inactive); in assay [6] (setting [9]), 99.2%; in assay [6] (setting [10]) it was 110%. Besides, the Her2 level in assay [2] is 92% (inactive). Further, the differential viability (reversal) in assay [6] (H69AR cells + 2 uM doxorubicin) is 11.1% (inactive). Moreover, the inhibition is 0.9% (inactive) in assay [7] and -3.83% (inactive) in assay [8].
For `COc1ccc2c(c1)CCc1c(C(=O)NCc3cccnc3)noc1-2`, the viability is 97.5% in assay [1]; 97.5% (inactive) in assay [3]; 102% (inactive) in assay [4]; 103% (inactive) in assay [5]; 85.3% in assay [6] (setting [9]); 103% in assay [6] (setting [10]). Moreover, the Her2 level in assay [2] was 95.5% (inactive). In addition, in assay [6] (H69AR cells + 2 uM doxorubicin), the differential viability (reversal) was 17.7% (inactive). In addition, the values for the inhibition in assay [7] and in assay [8] were -1.71% (inactive) and 0.55% (inactive), respectively.
For `CCC(=O)N(CCCN(C)C)c1nc(-c2cc(OC)ccc2OC)cs1`, the viability in assay [1] is 93.5%; in assay [3], 93.5% (inactive); in assay [4], 78.2% (inactive); in assay [5], 84.6% (inactive); in assay [6] (setting [9]) it was 73.3%; in assay [6] (setting [10]), 84.6%. Moreover, the Her2 level in assay [2] is 87.5% (inactive). The differential viability (reversal) in assay [6] (H69AR cells + 2 uM doxorubicin) is 11.2% (inactive). In addition, the figures for the inhibition in assay [7] and in assay [8] were -5.2% (inactive) and 5.08% (inactive), respectively.
